This note sets out measurements from ChEMBL document CHEMBL1138710, “A nonhydrolyzable analogue of phosphotyrosine, and related aryloxymethano- and aryloxyethano-phosphonic acids as motifs for inhibition of phosphatases” (Bioorg Med Chem Lett, 2004).

For assay [1], the target named is T1, Serine/threonine-protein phosphatase (Enterobacteria phage lambda) (UniProt P03772).
T1 sequence (whole entry): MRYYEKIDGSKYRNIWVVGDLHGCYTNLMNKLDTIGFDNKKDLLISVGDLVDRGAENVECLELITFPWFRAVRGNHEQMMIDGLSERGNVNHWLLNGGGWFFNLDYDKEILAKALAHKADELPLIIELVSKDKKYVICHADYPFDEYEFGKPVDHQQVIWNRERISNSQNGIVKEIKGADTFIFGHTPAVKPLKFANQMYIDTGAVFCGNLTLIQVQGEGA
The experiment in a line: Inhibition constant for lambda protein phosphatase in presence of [Mn2+] at 5 mM pH 7.3.

Assay [2] concerns the target Secreted effector protein (Yersinia pestis) (UniProt O68720). The experiment in a line: Inhibition constant for YOP protein tyrosine phosphatase at pH 6.6. In outline: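 Competitive Ki (mM) measured at 25°C against p-nitrophenyl phosphate substrate, in 100 mM succinate, 150 mM NaCl, pH 6.6.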
Assay [3] addresses Alkaline phosphatase (Escherichia coli K-12) (UniProt P00634). The experiment in a line: Inhibition constant for Escherichia coli alkaline phosphatase at pH 9. In outline:
(§1)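 Competitive inhibition kinetics with p-nitrophenyl phosphate as substrate at 25°C, in 100 mM TRIS, 1 mM ZnCl2, 1 mM MgCl2, pH 9.0. Ki (mM) was derived from the competitive inhibition rate equation.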

For assay [4], the species on record is Homo sapiens. The assay is described as follows: Inhibition constant for human placental alkaline phosphatase at pH 9. In outline: as §1
Assay [5] can be described thus: Inhibition constant protein phosphatase 2C in presence of [Mn2+] at 5 mM pH 7.5. In outline: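 Competitive inhibition kinetics with p-nitrophenyl phosphate substrate (Km 1.1 mM under these conditions) at 25°C, in 100 mM TRIS, 5 mM MnCl2, 1 mM DTT, pH 7.5. Ki (mM) was derived from the competitive inhibition rate equation.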
Assay [6] concerns the target Alkaline phosphatase (Escherichia coli K-12) (UniProt P00634). The experiment in a line: Inhibition constant for Escherichia coli alkaline phosphatase at pH 9; No reduction in rate.
Assay [7] in a line: Inhibition constant for protein phosphatase 2C in presence of [Mn2+] at 1 mM pH 7.5. An outline of the steps:
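Kinetics at 25°C with p-nitrophenyl phosphate substrate in 100 mM TRIS, 1 mM MnCl₂, 1 mM DTT, pH 7.5. Mn²⁺ was lowered from 5 mM for compounds precipitating at that level. Substrate Km was 1.1 mM and matched within error at both Mn²⁺ levels. Ki (mM) from a competitive inhibition model.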

The species entered for assay [8] is Homo sapiens. The assay is described as follows: Inhibition constant for human placental alkaline phosphatase at pH 9; No reduction in rate.

Chain of Alkaline phosphatase (Escherichia coli K-12) (P00634 whole entry): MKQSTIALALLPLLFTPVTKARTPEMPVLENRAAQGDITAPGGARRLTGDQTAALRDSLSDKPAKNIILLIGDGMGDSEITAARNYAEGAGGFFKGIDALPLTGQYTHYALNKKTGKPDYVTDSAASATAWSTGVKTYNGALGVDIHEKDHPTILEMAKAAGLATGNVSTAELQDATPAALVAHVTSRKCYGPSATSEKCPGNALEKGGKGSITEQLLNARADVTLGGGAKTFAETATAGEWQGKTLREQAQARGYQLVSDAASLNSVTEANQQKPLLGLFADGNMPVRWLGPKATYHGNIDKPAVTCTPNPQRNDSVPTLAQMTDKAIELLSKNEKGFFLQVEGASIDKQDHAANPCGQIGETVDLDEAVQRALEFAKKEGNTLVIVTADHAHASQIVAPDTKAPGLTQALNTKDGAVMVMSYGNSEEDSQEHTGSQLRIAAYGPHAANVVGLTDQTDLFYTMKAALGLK

As for `N[C@H](Cc1ccc(OCP(=O)(O)O)cc1)C(=O)O`, the Inhibition in assay [1] was 0.03 mM; in assay [2], 0.63 mM; in assay [3], 4.8 mM; in the assay filed under Homo sapiens [4], 1.85 mM; in assay [5] it was 0.34 mM.
As to `O=P(O)(O)COc1ccccc1`, the Inhibition in assay [1] was 0.27 mM; in assay [2], 5 mM; in the assay filed under Homo sapiens [4], 0.9 mM; in assay [6] it was “No inhibition”; in assay [7], 0.32 mM.
Take `O=P(O)(O)CCSc1ccccc1`: the Inhibition in assay [1] was 0.14 mM; in assay [2] it was 10 mM; in assay [3] it was 0.9 mM; in the assay listed under Homo sapiens [4] it was 0.69 mM; in assay [7] it was 0.3 mM.
On to `O=C(O)Cc1ccc(OCCP(=O)(O)O)cc1`, for which the Inhibition in assay [1] was 0.12 mM; in assay [2] it was 19 mM; in assay [3] it was 0.6 mM; in the assay filed under Homo sapiens [4] it was 0.14 mM; in assay [5] it was 0.23 mM.
The like results for `N[C@@H](Cc1ccc(OCP(=O)(O)O)cc1)C(=O)O` were, in that order, 0.02 mM, 21 mM, 5 mM, 1.7 mM and 0.76 mM.
With `O=P(O)(O)COc1ccc2ccccc2c1`, the Inhibition result in assay [1] is “Precipitation”; in assay [2], 6.3 mM; in assay [3], 4 mM; in the assay listed under Homo sapiens [4], 1.1 mM; in assay [5], “Precipitation”.
In the case of `O=C(O)c1cccc2cc(OCP(=O)(O)O)ccc12`, the Inhibition in assay [1] is 0.03 mM; in assay [2], 2.2 mM; in assay [3] it was 4.2 mM; in the assay filed under Homo sapiens [4], 3.4 mM; in assay [5], 0.06 mM.
On to `O=C(O)Cc1ccc(OCP(=O)(O)O)cc1`, for which the Inhibition in assay [1] was 0.19 mM; in assay [2], 12 mM; in assay [3] it was 5.1 mM; in the assay filed under Homo sapiens [8], “No inhibition”; in assay [5], 0.13 mM.
`O=P(O)(O)CSc1ccccc1`: the Inhibition in assay [1] was found to be 0.33 mM; in assay [2], 4.6 mM; in assay [3] it was 0.04 mM; in the assay listed under Homo sapiens [4], 0.13 mM; in assay [7], 0.17 mM.
`O=P(O)(O)CCOc1ccccc1`: the Inhibition in assay [1] was 0.05 mM; in assay [2] it was 2.17 mM; in assay [3], 0.1 mM; in the assay listed under Homo sapiens [4], 0.11 mM; in assay [7], 0.4 mM.
